Results published in ChEMBL document CHEMBL5150051, “Identification and Characterization of a Novel Indoleamine 2,3-Dioxygenase 1 Protein Degrader for Glioblastoma” (J Med Chem, 2022).

molecular target: von Hippel-Lindau disease tumor suppressor/Indoleamine 2,3-dioxygenase 1 (Homo sapiens) (UniProt P14902+P40337); assay: Protac activity at IDO1/VHL in IFNgamma-stimulated human U87 cells assessed as IDO1 degradation at 10 uM measured after 24 hrs by Western blotting analysis relative to control; type: cell-based
Sequence (P14902 whole entry, looked up): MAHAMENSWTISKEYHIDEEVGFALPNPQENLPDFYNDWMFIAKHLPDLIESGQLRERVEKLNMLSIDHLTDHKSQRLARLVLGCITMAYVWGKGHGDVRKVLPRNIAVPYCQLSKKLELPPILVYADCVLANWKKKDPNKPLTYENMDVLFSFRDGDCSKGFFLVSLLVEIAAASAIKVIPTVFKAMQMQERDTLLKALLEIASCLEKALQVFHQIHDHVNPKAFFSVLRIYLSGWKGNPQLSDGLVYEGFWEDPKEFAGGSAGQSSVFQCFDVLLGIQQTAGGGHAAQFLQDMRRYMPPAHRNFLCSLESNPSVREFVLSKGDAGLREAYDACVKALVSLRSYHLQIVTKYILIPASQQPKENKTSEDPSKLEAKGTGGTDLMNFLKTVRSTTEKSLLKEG
Sequence (P40337 whole entry, looked up): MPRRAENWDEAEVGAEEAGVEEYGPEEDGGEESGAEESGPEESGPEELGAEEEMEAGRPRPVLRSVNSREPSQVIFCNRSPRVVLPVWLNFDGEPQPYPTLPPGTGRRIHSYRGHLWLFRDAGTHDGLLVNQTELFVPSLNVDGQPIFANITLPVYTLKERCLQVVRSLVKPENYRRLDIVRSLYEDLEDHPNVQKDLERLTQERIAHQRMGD
Method in brief: (§1)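 U87 GBM cells primed with human IFNγ 50 ng/mL for 24 h, then exposed to PROTAC at 10 μM for 24 h. Lysates run on western blot; IDO1 bands quantified by densitometry and expressed as percent of normalized IDO1 protein level.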

Structure (SMILES) | Activity [%]
Cc1ncsc1-c1ccc(CNC(=O)[C@@H]2C[C@@H](O)CN2C(=O)[C@@H](NC(=O)C2(F)CC2)C(C)(C)C)c(OCCOCCC(=O)N2CC(Oc3ccc(NC(=O)[C@H](C)[C@H]4CC[C@@H](c5ccnc6ccc(F)cc65)CC4)cc3)C2)c1 | 20
Cc1ncsc1-c1ccc(CNC(=O)[C@H]2C[C@H](O)CN2C(=O)[C@H](NCCCOc2cc(NC(=O)[C@H](C)[C@H]3CC[C@@H](c4ccnc5ccc(F)cc54)CC3)ccc2Cl)C(C)(C)C)cc1 | 0
Cc1ncsc1-c1ccc(CNC(=O)[C@@H]2C[C@@H](O)CN2C(=O)[C@@H](NCCOCCOc2ccc(NC(=O)[C@H](C)[C@H]3CC[C@@H](c4ccnc5ccc(F)cc54)CC3)cc2)C(C)(C)C)cc1 | 0
Cc1ncsc1-c1ccc(CNC(=O)[C@@H]2C[C@@H](O)CN2C(=O)[C@@H](NCCOCCOCCOCCOCCOc2cc(NC(=O)[C@H](C)[C@H]3CC[C@@H](c4ccnc5ccc(F)cc54)CC3)ccc2Cl)C(C)(C)C)cc1 | 0
Cc1ncsc1-c1ccc(CNC(=O)[C@@H]2C[C@@H](O)CN2C(=O)[C@@H](NC(=O)C2(F)CC2)C(C)(C)C)c(OCCCCCCCCCCOc2ccc(NC(=O)[C@H](C)[C@H]3CC[C@@H](c4ccnc5ccc(F)cc54)CC3)cc2)c1 | 23
Cc1ncsc1-c1ccc(CNC(=O)[C@@H]2C[C@@H](O)CN2C(=O)[C@@H](NCCOCCOc2cc(NC(=O)[C@H](C)[C@H]3CC[C@@H](c4ccnc5ccc(F)cc54)CC3)ccc2Cl)C(C)(C)C)cc1 | 0
Cc1ncsc1-c1ccc(CNC(=O)[C@@H]2C[C@@H](O)CN2C(=O)[C@@H](NC(=O)C2(F)CC2)C(C)(C)C)c(OCCOCCOCCOCCOCCOCCOc2cc(NC(=O)[C@H](C)[C@H]3CC[C@@H](c4ccnc5ccc(F)cc54)CC3)ccc2Cl)c1 | 0

molecular target: Protein cereblon/Indoleamine 2,3-dioxygenase 1 (Homo sapiens, UniProt P14902+Q96SW2); assay: Protac activity at IDO1/CRBN in IFNgamma-stimulated human U87 cells assessed as IDO1 degradation at 10 uM measured after 24 hrs by Western blotting analysis relative to control; type: cell-based; method in brief: as §1
Sequence (P14902 whole entry, looked up): as the sequence (P14902 whole entry, looked up) above
Sequence (Q96SW2 whole entry, looked up): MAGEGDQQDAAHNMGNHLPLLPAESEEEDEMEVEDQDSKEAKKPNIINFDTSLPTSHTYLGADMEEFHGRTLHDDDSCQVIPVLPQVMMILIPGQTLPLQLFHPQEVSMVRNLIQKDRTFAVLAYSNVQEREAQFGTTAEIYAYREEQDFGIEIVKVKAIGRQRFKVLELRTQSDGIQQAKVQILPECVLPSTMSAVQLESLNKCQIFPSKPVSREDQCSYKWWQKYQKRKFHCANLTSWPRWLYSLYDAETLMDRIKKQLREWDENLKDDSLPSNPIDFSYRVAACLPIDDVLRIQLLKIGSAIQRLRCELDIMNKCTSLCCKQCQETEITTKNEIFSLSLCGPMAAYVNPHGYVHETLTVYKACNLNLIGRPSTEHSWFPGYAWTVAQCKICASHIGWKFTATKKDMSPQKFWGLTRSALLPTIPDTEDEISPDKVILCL

Structure (SMILES) | Activity [%]
C[C@@H](C(=O)Nc1ccc(OCCOCCOCCOCCOCCNc2cccc3c2C(=O)N(C2CCC(=O)NC2=O)C3=O)cc1)[C@H]1CC[C@@H](c2ccnc3ccc(F)cc32)CC1 (some centres undefined) | 0
C[C@@H](C(=O)Nc1ccc(OC2CCN(CCCOCCOCCNC(=O)COc3cccc4c3C(=O)N(C3CCC(=O)NC3=O)C4=O)CC2)cc1)[C@H]1CC[C@@H](c2ccnc3ccc(F)cc32)CC1 (some centres undefined) | 33
C[C@@H](C(=O)Nc1ccc(OCCOCCOc2cccc3c2C(=O)N(C2CCC(=O)NC2=O)C3=O)cc1)[C@H]1CC[C@@H](c2ccnc3ccc(F)cc32)CC1 (some centres undefined) | 18
C[C@@H](C(=O)Nc1ccc(OCCCCCCCCCCOc2cccc3c2C(=O)N(C2CCC(=O)NC2=O)C3=O)cc1)[C@H]1CC[C@@H](c2ccnc3ccc(F)cc32)CC1 (some centres undefined) | 0
C[C@@H](C(=O)Nc1ccc(OCCCCCCCCCCNC(=O)COc2cccc3c2C(=O)N(C2CCC(=O)NC2=O)C3=O)cc1)[C@H]1CC[C@@H](c2ccnc3ccc(F)cc32)CC1 (some centres undefined) | 0
C[C@@H](C(=O)Nc1ccc(OC2CCN(CCCOCCOc3cccc4c3C(=O)N(C3CCC(=O)NC3=O)C4=O)CC2)cc1)[C@H]1CC[C@@H](c2ccnc3ccc(F)cc32)CC1 (some centres undefined) | 0
C[C@@H](C(=O)Nc1ccc(OCCOCCOCCOCCNC(=O)COc2cccc3c2C(=O)N(C2CCC(=O)NC2=O)C3=O)cc1)[C@H]1CC[C@@H](c2ccnc3ccc(F)cc32)CC1 (some centres undefined) | 0
C[C@@H](C(=O)Nc1ccc(Cl)c(OCCOCCOCCNC(=O)COc2cccc3c2C(=O)N(C2CCC(=O)NC2=O)C3=O)c1)[C@H]1CC[C@@H](c2ccnc3ccc(F)cc32)CC1 (some centres undefined) | 40
C[C@@H](C(=O)Nc1ccc(Cl)c(OCCCCCCNC(=O)COc2cccc3c2C(=O)N(C2CCC(=O)NC2=O)C3=O)c1)[C@H]1CC[C@@H](c2ccnc3ccc(F)cc32)CC1 (some centres undefined) | 0
C[C@@H](C(=O)Nc1ccc(OCCCCNC(=O)COc2cccc3c2C(=O)N(C2CCC(=O)NC2=O)C3=O)cc1)[C@H]1CC[C@@H](c2ccnc3ccc(F)cc32)CC1 (some centres undefined) | 10
C[C@@H](C(=O)Nc1ccc(Cl)c(OCCOCCOCCOCCOc2cccc3c2C(=O)N(C2CCC(=O)NC2=O)C3=O)c1)[C@H]1CC[C@@H](c2ccnc3ccc(F)cc32)CC1 (some centres undefined) | 13
C[C@@H](C(=O)Nc1ccc(OC2CCN(CCCOCCOCCOc3cccc4c3C(=O)N(C3CCC(=O)NC3=O)C4=O)CC2)cc1)[C@H]1CC[C@@H](c2ccnc3ccc(F)cc32)CC1 (some centres undefined) | 0
